# Data: ChEMBL document CHEMBL1138890, “Development of N-2,4-pyrimidine-N-phenyl-N'-alkyl ureas as orally active inhibitors of tumor necrosis factor alpha (TNF-alpha) synthesis. Part 2” (Bioorg Med Chem Lett, 2006)
# pIC50: −log10 of the molar value.
# Test system: not listed separately
# Experiment: Bioavailability in po dosed Sprague-Dawley rat
# Format: ADME, organism-based
# Settings: in vivo
row,bioavailability,Structure (SMILES)
1,15%,CCNC(=O)N(c1ccc(OC)cc1)c1ccnc(N[C@@H](C)C(C)(C)O)n1

# Test system: THP-1
# Experiment: Inhibition of LPS-stimulated TNFalpha production in human THP1 cells
# Format: functional, cell-based
# Settings: not given
row,pIC50,Structure (SMILES)
1,7.80,O=C(NCc1ccccc1Cl)N(c1ccc(F)cc1)c1ccnc(NC2CCOCC2)n1
2,5.68,COC[C@H](C)Nc1nccc(N(C(=O)NCc2ccc(Cl)c(Cl)c2)c2ccc(OC)cc2)n1
3,8.05,COc1ccc(N(C(=O)NCc2ccccc2Cl)c2ccnc(N[C@@H](C)C(C)(C)O)n2)cc1
4,7.10,CCNC(=O)N(c1ccc(OC)cc1)c1ccnc(NC(C)C)n1
5,6.56,CCNC(=O)N(c1ccc(OCC)cc1)c1ccnc(N[C@@H](C)COC)n1
6,5.94,CC(C)Nc1nccc(N(C(=O)NCC2CCN(C(=O)OC(C)(C)C)CC2)c2ccc(F)cc2)n1
7,6.63,COC[C@H](C)Nc1nccc(N(C(=O)NCc2ccccc2Cl)c2ccc(F)cc2)n1
8,6.56,CC(C)Nc1nccc(N(C(=O)NCCN2CCN(C(=O)OC(C)(C)C)CC2)c2ccc(F)cc2)n1
9,6.33,COC[C@H](C)Nc1nccc(N(C(=O)NC2CCCCC2)c2ccc(OC)cc2)n1
10,7.52,CC(C)Nc1nccc(N(C(=O)NCc2ccccn2)c2ccc(F)cc2)n1
11,6.83,COC[C@H](C)Nc1nccc(N(C(=O)NCc2ccccc2Cl)c2ccc(OC)cc2)n1
12,6.21,COC[C@H](C)Nc1nccc(N(C(=O)NCc2ccc(Cl)cc2Cl)c2ccc(OC)cc2)n1
13,7.25,CCOc1ccc(N(C(=O)NCc2ccccc2Cl)c2ccnc(N[C@@H](C)COC)n2)cc1
14,7.80,COc1ccc(N(C(=O)NCc2ccccc2Cl)c2ccnc(NC(C)C)n2)cc1
15,6.09,CCNC(=O)N(c1ccc(OC)cc1)c1ccnc(N[C@@H](C)COC)n1
16,7.13,CC(C)NC(=O)N(c1ccc(F)cc1)c1ccnc(NC(C)C)n1
17,7.55,CCNC(=O)N(c1ccc(OC)cc1)c1ccnc(N[C@@H](C)C(C)(C)O)n1
18,7.07,CCNC(=O)N(c1ccc(F)cc1)c1ccnc(NC2CCOCC2)n1
19,8.40,CC(C)Nc1nccc(N(C(=O)NCc2ccncc2)c2ccc(F)cc2)n1
20,6.49,CCCCNC(=O)N(c1ccc(OC)cc1)c1ccnc(N[C@@H](C)COC)n1
21,7.43,COc1ccc(N(C(=O)NCc2ccccc2C)c2ccnc(N[C@@H](C)C(C)(C)O)n2)cc1
22,7.82,COc1ccc(N(C(=O)NCc2ccccc2OC)c2ccnc(N[C@@H](C)C(C)(C)O)n2)cc1
23,7.85,C[C@H](Nc1nccc(N(C(=O)NCc2ccccc2Cl)c2ccc(F)cc2)n1)C(C)(C)O
24,7.80,CC(C)Nc1nccc(N(C(=O)NCC2CCNCC2)c2ccc(F)cc2)n1
25,6.92,CC(C)Nc1nccc(N(C(=O)NCCN2CCNCC2)c2ccc(F)cc2)n1

# Test system: not listed separately
# Experiment: Half life in Sprague-Dawley rat
# Format: ADME, organism-based
# Settings: in vivo
row,half-life,Structure (SMILES)
1,1.9 h,COc1ccc(N(C(=O)NCc2ccccc2Cl)c2ccnc(N[C@@H](C)C(C)(C)O)n2)cc1
2,0.46 h,CCNC(=O)N(c1ccc(F)cc1)c1ccnc(NC2CCOCC2)n1

# Test system: not listed separately
# Experiment: Solubility in Sprague-Dawley rat
# Format: ADME, organism-based
# Settings: not given
row,solubility,Structure (SMILES)
1,< 10 µg/mL,COc1ccc(N(C(=O)NCc2ccccc2Cl)c2ccnc(N[C@@H](C)C(C)(C)O)n2)cc1
2,240 µg/mL,CCNC(=O)N(c1ccc(OC)cc1)c1ccnc(N[C@@H](C)C(C)(C)O)n1
3,25 µg/mL,CCNC(=O)N(c1ccc(F)cc1)c1ccnc(NC2CCOCC2)n1

# Test system: not listed separately
# Experiment: Metabolism measured as percent loss of compound in Sprague-Dawley rat hepatocytes after 4 hrs
# Format: ADME, cell-based, Hepatocyte
# Settings: read-out: Activity
# Procedure, shortened: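 Compound incubated with plated Sprague–Dawley rat hepatocytes for 4 h. Metabolism expressed as percent loss of parent compound.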
row,metabolised at 4 h,Structure (SMILES)
1,32%,COc1ccc(N(C(=O)NCc2ccccc2Cl)c2ccnc(N[C@@H](C)C(C)(C)O)n2)cc1
2,32%,CCNC(=O)N(c1ccc(OC)cc1)c1ccnc(N[C@@H](C)C(C)(C)O)n1
3,16%,CCNC(=O)N(c1ccc(F)cc1)c1ccnc(NC2CCOCC2)n1

# Test system: THP-1
# Experiment: Inhibition of LPS-stimulated TNFalpha production in human THP1 cells at 10 uM
# Format: functional
# Settings: not given
row,Structure (SMILES),inhibition at 10 µM
1,CN(C)c1nccc(N(C(=O)NCc2ccccc2Cl)c2ccc(F)cc2)n1,35%
2,O=C(NCc1ccccc1Cl)N(c1ccc(F)cc1)c1ccnc(Nc2c(F)cccc2F)n1,25%
3,CNc1nccc(N(C(=O)NCc2ccccc2Cl)c2ccc(OC)cc2)n1,3%

# Test system: Rattus norvegicus
# Experiment: Reduction in severity of cartilage damage in Sprague-Dawley rat at 25 mg/kg
# Format: functional
# Set-up: scale not given: the % may be the effect or the level left
# Settings: not given
# Procedure, shortened: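 Osteoarthritis was induced in male Sprague–Dawley rats (200–225 g) under anesthesia by injecting 20 µL of 10 mg/mL monosodium iodoacetate into the patellar ligament region of the left knee, flexed 90°. Groups of 15 were dosed BID (about every 12 h) for 7 days with 25 mg/kg compound or vehicle (2.5 mL/kg). On day 22 the left joint was fixed in 10% formalin for 24–48 h and the tibial cartilage surface imaged. Damage severity was compared with vehicle (P < 0.05).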
row,Structure (SMILES),Activity
1,CCNC(=O)N(c1ccc(OC)cc1)c1ccnc(N[C@@H](C)C(C)(C)O)n1,24%
2,CCNC(=O)N(c1ccc(F)cc1)c1ccnc(NC2CCOCC2)n1,16%

# Test system: not listed separately
# Experiment: Bioavailability in Sprague-Dawley rat
# Format: ADME, organism-based
# Settings: in vivo
row,bioavailability,Structure (SMILES)
1,1.9%,COc1ccc(N(C(=O)NCc2ccccc2Cl)c2ccnc(N[C@@H](C)C(C)(C)O)n2)cc1
2,13.2%,CCNC(=O)N(c1ccc(F)cc1)c1ccnc(NC2CCOCC2)n1
